Only some compounds are listed: those with a hit (about 2.1% of all), similar ones and a draw of the others.
EBI2 block = blocks human EBI2 receptor beta-arrestin signaling | P32249 | EBI2 beta-arrestin recruitment, luminescence, 7a,25-OHC stimulated | inhibition, % at 5 µM | 360,000 tested, 0.81% active | AID 651636; in the data active = inhibition above about 38%;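 also: enzyme fragment complementation signal reports receptor beta-arrestin coupling in cells; 0% = agonist plus DMSO wells and 100% = wells without agonist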
Target sequence (P32249 whole entry, looked up, the tested form may be a part): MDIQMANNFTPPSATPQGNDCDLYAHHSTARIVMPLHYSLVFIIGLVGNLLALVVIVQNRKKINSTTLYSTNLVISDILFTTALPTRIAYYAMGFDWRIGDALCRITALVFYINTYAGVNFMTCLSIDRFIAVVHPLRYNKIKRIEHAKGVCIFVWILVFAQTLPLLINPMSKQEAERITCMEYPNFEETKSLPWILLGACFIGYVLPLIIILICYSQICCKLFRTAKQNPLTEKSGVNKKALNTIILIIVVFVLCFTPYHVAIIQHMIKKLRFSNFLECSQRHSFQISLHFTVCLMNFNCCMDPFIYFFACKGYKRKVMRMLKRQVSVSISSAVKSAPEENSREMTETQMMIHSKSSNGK
CCR6 antagonist = blocks CCL20-driven beta-arrestin recruitment at human CCR6; P51684; CHO-K1 CCR6 PathHunter beta-arrestin, luminescence, CCL20-stimulated; inhibition, % at 20 µM; 340,000 tested, 0.49% active; AID 493098;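 active = compounds whose inhibition of the agonist-driven luminescence signal at 20 µM reaches about 50%, limit read from the data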;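 also: cells stimulated with CCL20 at 14 nM final; plate controls were DMSO with CCL20 for no effect and DMSO without agonist for full effect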
CXCR6 block = inhibitors of human CXCR6 receptor. CHO-K1 PathHunter CXCR6 beta-arrestin, luminescence. AID 602244. inhibition, % at 20 µM. O00574. 360,000 tested, 0.36% active; in the data active = inhibition above about 34%, passing the limit was not always enough;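 also: antagonist mode with CXCL16 agonist at 10 nM final; 0% = 10 nM CXCL16 with DMSO and 100% = unstimulated wells without agonist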
Target sequence (O00574 whole entry, looked up): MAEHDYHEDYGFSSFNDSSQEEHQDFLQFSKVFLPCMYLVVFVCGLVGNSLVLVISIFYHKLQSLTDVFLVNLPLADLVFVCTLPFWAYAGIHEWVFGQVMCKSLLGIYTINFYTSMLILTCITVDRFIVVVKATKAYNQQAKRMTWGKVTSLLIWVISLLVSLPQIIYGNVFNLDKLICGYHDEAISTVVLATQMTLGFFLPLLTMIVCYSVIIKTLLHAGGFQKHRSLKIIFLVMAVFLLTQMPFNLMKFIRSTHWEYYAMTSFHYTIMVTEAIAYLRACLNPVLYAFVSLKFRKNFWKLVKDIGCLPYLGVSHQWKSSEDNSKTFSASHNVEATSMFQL
APJ antag = antagonists of human APJ apelin receptor; CHO-K1 APJ beta-arrestin complementation, luminescence; inhibition, % at 20 µM; 330,000 tested, 0.32% active; AID 2521;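 active = inhibition above about 40% at 20 µM, limit read from the data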;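 also: cells challenged with 10 nM apelin-13 agonist together with compound; plate controls were apelin-13 plus DMSO wells for no effect and DMSO wells lacking apelin-13 for full effect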
APJ ag = agonists of human APJ apelin receptor; P35414; CHO-K1 APJ PathHunter beta-arrestin, luminescence; 0% DMSO wells, 100% apelin; activation, % at 20 µM; 330,000 tested, 0.11% active; AID 2520;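 active = activation more than six SD over the plate average, tested at 20 µM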;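 also: 0% = DMSO alone and 100% = apelin-13 at 10 nM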
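Test system: CHO-K1 APJ beta-arrestin complementation cell line. Amount: cell density 1000 per well. Controls: DMSO negative, 10 nM Apelin-13 positive. Signal: luminescent beta-gal fragment complementation, chemiluminescent substrate. Read-out basis: agonist-driven arrestin binding to APJ. Timing: compound stimulation 90 min at 25 °C, detection 60 min.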
HTR2A ag = agonists of mouse serotonin 5-HT2A receptor (HTR2A). CHO-K1 mHTR2A beta-arrestin complementation, luminescence; percent of 30 µM serotonin response. activation, % at 7.6 µM. 360,000 tested, 0.66% active. AID 624169;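 active = activation above a run cutoff, the mean activation of all tested compounds plus 3 SD, cut at about 14% in these data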;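 also: 0% = plate median of compound wells and 100% = 30 µM serotonin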
OPRM1 ag = OPRM1 agonism in mouse HTR2A counterscreen; shares compounds with HTR2A ag; U2OS OPRM1 beta-arrestin PathHunter, luminescence; DMSO 0%, DAMGO 9.3 µM 100%; activation, % at 9.3 µM; 2,300 tested, 5.3% active;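 active = mean activation above the mean of DMSO-only wells plus 3 SD, cut at about 0.5% in these data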
HTR2A ag conf = confirmation of mouse HTR2A serotonin receptor agonists; shares compounds with HTR2A ag; activation, % at 7.6 µM; CHO-K1 PathHunter beta-arrestin recruitment, luminescence; DMSO 0%, 30 µM serotonin 100%; 2,300 tested, 19% active;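 active = mean activation across triplicates above the hit threshold derived in the original primary screen, cut at about 15% in these data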
* hit, by the source's call; . = not tested or not shown.

SMILES	EBI2 block	CCR6 antagonist	CXCR6 block	APJ antag	APJ ag	HTR2A ag	OPRM1 ag	HTR2A ag conf
CN(C)S(=O)(=O)c1cccc(COC(=O)CN2CCCCCC2=O)c1	10.7	14.5	0.8	-2.2	-0.6	-5.4	.	.
O=C(Cn1cncn1)N/N=C/c1ccc(Cl)cc1	-9.5	6.2	-5.8	-11.2	-1.5	2.7	.	.
CCOC(=O)N1CCC(N(CCOC)C(=O)Nc2ccc(CC)cc2)CC1	3.3	4.5	-2.9	6.5	-3.9	-6.2	.	.
CCOC(=O)C1=CN(Cc2ccc(OC)cc2)C=C(C(=O)OCC)C1c1cccs1	-0.8	25.4	7.6	-4.3	-2.8	16.3*	-0.5	6.7
C/C(Cc1ccccc1)=N\NC(=O)CNC(=O)Cc1ccccc1	1.1	-3.4	-7.6	-17.2	-0.3	1.6	.	.
CCC1(c2ccccc2)NC(=O)N(CC(=O)N(C)CC(=O)Nc2cccc(OC)c2)C1=O (configuration not stated)	-4.1	0.0	-3.0	8.8	-3.0	14.8*	-0.5	2.6
CCN(C(=O)C1CCN(S(=O)(=O)c2cccc3nonc23)CC1)c1ccccc1	1.3	6.5	4.0	2.8	-0.5	15.1*	-0.6	-2.1
COc1coc(/C=C/C(=O)O)cc1=O	-2.8	-2.0	0.7	5.4	-1.1	22.0*	-0.3	0.2
CN1CCN(c2nc(-c3ccccc3)ncc2S(C)(=O)=O)CC1	1.7	1.7	4.9	2.7	-3.7	-7.2	.	.
CN1C2CCC1CC(NS(=O)(=O)c1ccc(C#N)cc1)C2 (configuration not stated)	6.3	8.3	7.2	12.9	1.8	16.4*	-0.6	-1.9
COc1ccc(NC2CCCN(C(=O)Cn3ccc(C)n3)C2)cc1OC (configuration not stated)	-5.6	3.0	-0.4	-18.4	5.8	15.4*	-0.3	0.1
O=C(Nc1nnc(-c2ccc(Cl)s2)o1)C1CCCCC1	-6.3	18.0	13.0	3.6	-2.2	9.5	.	.
CC(C)(C)N1CC(c2nc3ccccc3n2Cc2ccccc2)CC1=O (configuration not stated)	-11.8	-0.3	39.8	-1.9	0.9	0.7	.	.
CCCCNC(=O)C1(C)CCN1C(=O)c1ccc2c(c1)CCO2 (configuration not stated)	-6.3	.	-4.4	.	.	3.8	.	.
COc1ccc(/C=N/c2sc3c(c2C#N)CCN(Cc2ccccc2)C3)c(O)c1	.	.	.	20.5	-2.9	.	.	.
CCOc1ccc(C(=O)NCC(=O)NNC(=O)C2COc3ccccc3O2)cc1OCC (configuration not stated)	6.8	5.9	4.0	-1.4	-3.3	19.3*	-0.7	-3.2
O=C(c1ccco1)N1CCN(C(=O)c2ccc(CS(=O)c3ccc(Cl)cc3)o2)CC1 (configuration not stated)	-8.9	14.1	-0.2	15.6	-6.1	14.9*	-0.6	-3.5
O=C(COC(=O)c1ccccc1NCCO)Nc1ccc(S(=O)(=O)NC2=NCCCCC2)cc1	-1.1	12.0	8.2	.	.	21.7*	-0.5	-1.3
CN(Cc1ccccc1)CC(O)COc1ccc(CNCCOc2cccnc2)cc1 (configuration not stated)	1.0	-4.6	-6.9	-1.8	-2.3	17.8*	-0.5	37.7*
O=c1c2ccccc2nnn1CSc1nc2cc(Cl)ccc2c(=O)n1Cc1ccco1	.	-0.8	.	-4.0	-0.2	.	.	.
Cc1ccc(P(=O)(CSC(=N)N)c2ccc(C)cc2)cc1	13.8	20.6	18.7	20.9	-5.5	3.1	.	.
C=CCNC(=S)N/N=C/c1ccc(C)cc1C	27.9	11.2	-7.5	3.1	-1.8	4.2	.	.
O=C(O)c1ccc(-c2nc(-c3ccccc3Cl)cs2)cc1	-1.6	9.3	-2.1	-0.8	-0.9	-0.5	.	.
CCCCOc1ccc(C(=O)NCC(=O)NNC(=O)C2COc3ccccc3O2)cc1 (configuration not stated)	2.6	4.3	-4.0	17.4	-2.6	0.1	.	.
COC(=O)c1[nH]c2ccccc2c1NC(=O)CCN1CCSCC1	-1.0	8.6	-4.2	-2.0	-2.4	16.0*	-0.6	-4.4
SMILES	EBI2 block	CCR6 antagonist	CXCR6 block	APJ antag	APJ ag	HTR2A ag	OPRM1 ag	HTR2A ag conf
CCN(CC)C(=O)c1ccc(-c2nnc(Nc3ccc(C(=O)NC)cc3)c3ccccc23)cc1	-2.6	3.5	-4.8	-6.1	6.2	14.5*	-0.6	-4.6
CCC12CC1(C(=O)OC)C(=O)N1CCc3c([nH]c4ccccc34)C12 (configuration not stated)	-6.6	.	2.5	.	.	36.8*	-0.2	28.3*
CCCCCc1cc(=O)oc2c(C(CCN3CCCC3)c3ccc(N(C)C)cc3)c(OC)cc(OC)c12 (configuration not stated)	-7.0	-13.3	-10.2	8.4	11.8	-14.4	.	.
COc1cc(CNC2CCCC2)cc(Cl)c1OCc1ccc(F)cc1	-27.9	1.3	-5.1	14.4	10.1	17.9*	0.8*	3.9
CN(CCOc1cccc2ccccc12)Cc1ccccc1	-6.4	7.2	-4.4	-9.5	-3.6	15.0*	-0.4	18.8*
COc1cc(Cl)c(S(=O)(=O)N2CCOCC2)cc1Cl	-1.2	12.6	-5.4	19.8	1.1	14.5*	-0.5	-3.8
O=C(N[C@H](CO)c1ccccc1)[C@H]1O[C@@H](n2ccc(=O)[nH]c2=O)[C@H](O)[C@@H]1O	-3.2	.	-17.6	.	.	15.2*	-0.6	-0.4
COCCNC(=O)c1ccccc1NC(=O)c1ccc(Cl)c(S(=O)(=O)Nc2ccc(C)cc2C)c1	13.7	17.2	3.8	12.4	-3.2	13.2	.	.
N=c1sccn1CC(=O)Nc1cccc2ccccc12	-4.1	-34.3	-22.4	17.3	1.7	19.6*	-0.5	7.2
COc1cccc(CN2CCCN(S(=O)(=O)c3ccc(Br)cc3)CC2)c1	10.6	22.1	-5.0	10.9	-2.3	28.8*	-0.4	5.4
CN1CCc2c(sc(/N=C/c3cc(C(C)(C)C)ccc3O)c2C#N)C1	7.9	5.7	-2.1	23.8	-2.8	17.2*	-0.7	61.9*
COc1ccccc1OCC(=O)NC1CCCc2ccccc21 (configuration not stated)	-3.5	3.4	8.6	7.9	-5.3	-1.0	.	.
Cc1cc(C)n(Cc2ccc(C(=O)Nc3ccc(Br)cc3C)o2)n1	7.8	10.3	0.7	7.9	-3.4	-3.1	.	.
COc1ccc(Cl)cc1NC(=O)COC(=O)Cc1cccs1	-12.8	7.3	2.4	-17.2	-4.3	9.5	.	.
O=C(NCc1ccccc1F)C1CCCN(C(=O)Nc2ccc(F)cc2)C1 (configuration not stated)	15.6	12.3	-6.5	-24.4	0.0	7.7	.	.
O=C(COC(=O)c1ccc(O)cc1O)Nc1ccc2c(c1)OCCO2	2.8	8.4	4.8	0.0	-3.2	-3.9	.	.
